In ChEMBL document CHEMBL1155459, “On-bead screening of a combinatorial fumaric acid derived peptide library yields antiplasmodial cysteine protease inhibitors with unusual peptide sequences” (J Med Chem, 2009):
Calls of active or inactive are those of the source. The calls are words filed in the database; no cut-off is given here. Square brackets hold non-standard residues; d marks the D form. Peptide text beside a SMILES is read from it. * marks the point of attachment. Fumaroyl(GlyGlyPheOH) = O=C(/C=C/C(=O)*)NCC(=O)NCC(=O)N[C@@H](Cc1ccccc1)C(=O)O; Chg = N[C@H](C(=O)O)C1CCCCC1; Dap = NC[C@H](N)C(=O)O

How the values were obtained:
[1] = target: T1, Cathepsin B (Homo sapiens, UniProt P07858); assay: Inhibition of human liver cathepsin B
Summary of the method: (§1)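 Cathepsin L (bovine spleen) or B (human liver) hydrolysis of Cbz-Phe-Arg-AMC (40 μM) followed by fluorescence for 5-10 min without preincubation at 0.1-80 μM inhibitor, 10% DMSO final.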

[2] = tested on: Plasmodium falciparum; assay: Inhibition of Plasmodium falciparum recombinant falcipain-2 expressed in Escherichia coli at 100 uM after 20 min by spectrofluorometry
Summary of the method: (§2)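 Single-point screen at 100 μM inhibitor (final). Recombinant enzyme in 50 mM acetate pH 5.5, 5 mM EDTA, 200 mM NaCl, 5 mM DTT, 10% DMSO final; Cbz-Phe-Arg-AMC 40 μM (or Cbz-Leu-Arg-AMC 25 μM) hydrolysis followed by fluorescence (ex 380/em 460 nm). % inhibition = 100(1 − vi/vc) from progress-curve slopes vs DMSO control; at least two independent assays.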

[3] = tested on: Plasmodium falciparum; assay: Antiplasmodial activity against Plasmodium falciparum FCBR by fluorometric method; format: functional, organism-based, FCBR/Columbia
[4] = target: Rhodesain (Trypanosoma brucei rhodesiense) (UniProt Q95PM0); assay: Inhibition of Trypanosoma brucei rhodesiense recombinant rhodesain at 100 uM; summary of the method: as §2
[5] = target: Procathepsin L (Bos taurus, UniProt P25975); assay: Inhibition of bovine spleen cathepsin L; summary of the method: as §1
[6] = Inhibition of Plasmodium falciparum falcipain-2 after 12 hrs by fluorescence spectroscopy-based on-bead assay; parameters: concentration or dose not given beside the values; details: concentration not given here
Summary of the method: (§3)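 Library members on resin (PEGA, theoretical loading 0.40 mmol/g; added as DMSO suspension, 0.64 mM final inhibitor) preincubated with enzyme 12 h, then Cbz-Phe-Arg-AMC 40 μM added; AMC release followed by fluorescence (ex 380/em 460 nm). Kinetics compared with inhibitor-free amino-PEGA resin.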

[7] = target: Rhodesain (Trypanosoma brucei rhodesiense) (UniProt Q95PM0); assay: Inhibition of Trypanosoma brucei rhodesiense rhodesain after 12 hrs by fluorescence spectroscopy-based on-bead assay; parameters: concentration or dose not given beside the values; details: concentration not given here; summary of the method: as §3
[8] = target: T1, Cathepsin B; assay: Inhibition of human liver cathepsin B at 100 uM
[9] = target: Rhodesain (Trypanosoma brucei rhodesiense, UniProt Q95PM0); assay: Inhibition of Trypanosoma brucei rhodesiense recombinant rhodesain
[10] = Inhibition of Plasmodium falciparum recombinant falcipain-2 expressed in Escherichia coli after 20 min using Cbz-Phe-Arg-AMC as substrate by spectrofluorometry; details: in the assay text read “over 5-10 min” for “after 20 min”
Summary of the method: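 Continuous assay without preincubation. Recombinant falcipain-2 in 50 mM acetate pH 5.5, 5 mM EDTA, 200 mM NaCl, 5 mM DTT, 10% DMSO final; Cbz-Phe-Arg-AMC (40 μM, Km 21.5 μM) or Cbz-Leu-Arg-AMC (25 μM, Km 8.4 μM). Fluorescence monitored 5-10 min at 0.1-80 μM inhibitor. Ki from Dixon plot, corrected to zero substrate; at least two independent assays.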

[11] = tested on: Trypanosoma brucei brucei; assay: Antitrypanosomal activity against Trypanosoma brucei brucei; format: functional, organism-based
[12] = Plasmodium falciparum, FCBR/Columbia, read-out: IC50

Procathepsin L, sequence (P25975 whole entry): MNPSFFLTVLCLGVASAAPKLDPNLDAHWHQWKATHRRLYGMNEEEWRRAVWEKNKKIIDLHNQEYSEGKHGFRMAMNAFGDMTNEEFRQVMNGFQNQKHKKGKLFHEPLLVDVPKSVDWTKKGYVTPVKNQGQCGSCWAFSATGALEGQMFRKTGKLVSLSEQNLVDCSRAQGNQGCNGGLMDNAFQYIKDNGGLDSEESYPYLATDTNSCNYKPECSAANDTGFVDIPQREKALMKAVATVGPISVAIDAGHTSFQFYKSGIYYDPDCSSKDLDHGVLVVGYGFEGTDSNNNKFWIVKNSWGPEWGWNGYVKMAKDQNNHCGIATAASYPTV
Rhodesain (Trypanosoma brucei rhodesiense), sequence (Q95PM0 1-450): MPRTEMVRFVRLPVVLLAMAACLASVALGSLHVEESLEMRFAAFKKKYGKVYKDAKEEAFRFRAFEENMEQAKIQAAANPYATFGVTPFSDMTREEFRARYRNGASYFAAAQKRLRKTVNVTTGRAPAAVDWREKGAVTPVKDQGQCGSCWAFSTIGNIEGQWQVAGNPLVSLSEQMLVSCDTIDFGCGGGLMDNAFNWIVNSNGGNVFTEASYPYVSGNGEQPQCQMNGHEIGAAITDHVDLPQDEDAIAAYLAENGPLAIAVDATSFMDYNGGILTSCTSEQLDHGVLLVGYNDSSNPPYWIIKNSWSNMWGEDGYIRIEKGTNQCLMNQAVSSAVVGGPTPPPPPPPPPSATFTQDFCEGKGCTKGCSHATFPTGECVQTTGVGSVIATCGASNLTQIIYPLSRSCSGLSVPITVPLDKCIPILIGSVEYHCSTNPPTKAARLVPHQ
Rhodesain, sequence (Q95PM0 whole entry): as the sequence (Q95PM0 1-450) above

IC50 ([11]; Trypanosoma brucei, read-out: IC50)	Structure (SMILES)	Ki [1]	inhibition [2]	IC50 [3]	inhibition [4]	Ki [5]	inhibition [6]	inhibition [7]	inhibition [8]	Ki [9]	Ki [10]	IC50 [3, 12]	IC50 [11]
–	CC(C)C[C@H](NC(=O)[C@H](Cc1ccccc1)NC(=O)/C=C/C(=O)NCC(=O)NCC(=O)N[C@@H](Cc1ccccc1)C(=O)O)C(=O)N[C@@H](CC(C)C)C(=O)N[C@H](C(N)=O)C(C)C (HELM PEPTIDE1{[O=C(/C=C/C(=O)[*:2])NCC(=O)NCC(=O)N[C@@H](Cc1ccccc1)C(=O)O].F.L.L.V.[am]}$$$$V2.0)	22.9 µM	100%	Not Active	68%	34.8 µM	69%	69%	73%	0.2 µM	0.8 µM	–	–
–	CC(C)[C@H](NC(=O)[C@H](C)NC(=O)[C@@H](NC(=O)[C@H](CC(N)=O)NC(=O)/C=C/C(=O)NCC(=O)NCC(=O)N[C@@H](Cc1ccccc1)C(=O)O)C1CCCCC1)C(N)=O (HELM PEPTIDE1{[O=C(/C=C/C(=O)[*:2])NCC(=O)NCC(=O)N[C@@H](Cc1ccccc1)C(=O)O].N.[O=C([C@@H](N[*:1])C1CCCCC1)[*:2]].A.V.[am]}$$$$V2.0)	22.2 µM	79%	–	98%	–	73%	26%	78%	0.4 µM	12.2 µM	75 µM	–
–	CC(C)C[C@H](NC(=O)[C@@H](NC(=O)[C@H](CC(N)=O)NC(=O)/C=C/C(=O)NCC(=O)NCC(=O)N[C@@H](Cc1ccccc1)C(=O)O)c1ccccc1)C(=O)N[C@H](C(N)=O)C(C)C (HELM PEPTIDE1{[O=C(/C=C/C(=O)[*:2])NCC(=O)NCC(=O)N[C@@H](Cc1ccccc1)C(=O)O].N.[Phg].L.V.[am]}$$$$V2.0)	–	76%	Not Active	26%	–	51%	50%	13%	–	21.3 µM	–	–
–	Cc1ccc(C(=O)Nc2ccc(S(=O)(=O)O)c3cc(S(=O)(=O)O)cc(S(=O)(=O)O)c23)cc1NC(=O)c1cccc(NC(=O)Nc2cccc(C(=O)Nc3cc(C(=O)Nc4ccc(S(=O)(=O)O)c5cc(S(=O)(=O)O)cc(S(=O)(=O)O)c45)ccc3C)c2)c1	–	–	–	32%	–	–	–	–	–	–	–	–
–	CC(C)[C@H](NC(=O)[C@@H](NC(=O)[C@@H](NC(=O)[C@H](CCC(N)=O)NC(=O)/C=C/C(=O)NCC(=O)NCC(=O)N[C@@H](Cc1ccccc1)C(=O)O)C1CCCCC1)C(C)C)C(N)=O (HELM PEPTIDE1{[O=C(/C=C/C(=O)[*:2])NCC(=O)NCC(=O)N[C@@H](Cc1ccccc1)C(=O)O].Q.[O=C([C@@H](N[*:1])C1CCCCC1)[*:2]].V.V.[am]}$$$$V2.0)	–	83%	–	99%	–	51%	53%	81%	0.08 µM	1.5 µM	27 µM	Not Active
–	CC(=O)NC[C@H](NC(=O)/C=C/C(=O)NCC(=O)NCC(=O)N[C@@H](Cc1ccccc1)C(=O)O)C(=O)N[C@@H](CC(C)C)C(=O)N[C@@H](C)C(=O)N[C@H](C(N)=O)C(C)C (HELM PEPTIDE1{[O=C(/C=C/C(=O)[*:2])NCC(=O)NCC(=O)N[C@@H](Cc1ccccc1)C(=O)O].[O=C([C@H](CN[*:3])N[*:1])[*:2]].L.A.V.[am]}|PEPTIDE2{[ac]}$PEPTIDE1,PEPTIDE2,2:R3-1:R2$$$V2.0)	–	18%	–	30%	20.8 µM	32%	32%	inactive	–	–	–	–
–	CC(C)C[C@H](NC(=O)[C@H](C)NC(=O)/C=C/C(=O)NCC(=O)NCC(=O)N[C@@H](Cc1ccccc1)C(=O)O)C(=O)N[C@@H](CC(C)C)C(=O)N[C@H](C(N)=O)C(C)C (HELM PEPTIDE1{[O=C(/C=C/C(=O)[*:2])NCC(=O)NCC(=O)N[C@@H](Cc1ccccc1)C(=O)O].A.L.L.V.[am]}$$$$V2.0)	–	73%	–	99%	30.7 µM	55%	65%	38%	1 µM	–	–	–
–	CC(C)C[C@H](NC(=O)[C@H](CCC(N)=O)NC(=O)/C=C/C(=O)N[C@@H](C)C(=O)NCC(=O)N[C@@H](Cc1ccccc1)C(=O)O)C(=O)N[C@H](C(=O)N[C@H](C(N)=O)C(C)C)C(C)C (HELM PEPTIDE1{[C[C@H](NC(=O)/C=C/C(=O)[*:2])C(=O)NCC(=O)N[C@@H](Cc1ccccc1)C(=O)O].Q.L.V.V.[am]}$$$$V2.0)	–	45%	–	37%	–	48%	64%	23%	–	–	–	–
–	CC(C)C[C@H](NC(=O)[C@H](Cc1ccccc1)NC(=O)[C@H](CC(N)=O)NC(=O)/C=C/C(=O)NCC(=O)NCC(=O)N[C@@H](Cc1ccccc1)C(=O)O)C(=O)N[C@H](C(N)=O)C(C)C (HELM PEPTIDE1{[O=C(/C=C/C(=O)[*:2])NCC(=O)NCC(=O)N[C@@H](Cc1ccccc1)C(=O)O].N.F.L.V.[am]}$$$$V2.0)	–	49%	–	6%	–	70%	61%	24%	–	–	–	–
–	CC(C)C[C@H](NC(=O)[C@H](CC(N)=O)NC(=O)/C=C/C(=O)NCC(=O)NCC(=O)N[C@@H](Cc1ccccc1)C(=O)O)C(=O)N[C@@H](C)C(=O)N[C@H](C(N)=O)C(C)C (HELM PEPTIDE1{[O=C(/C=C/C(=O)[*:2])NCC(=O)NCC(=O)N[C@@H](Cc1ccccc1)C(=O)O].N.L.A.V.[am]}$$$$V2.0)	–	33%	–	8%	–	41%	24%	17%	–	67.5 µM	–	–
–	CC(=O)NC[C@H](NC(=O)/C=C/C(=O)NCC(=O)NCC(=O)N[C@@H](Cc1ccccc1)C(=O)O)C(=O)N[C@H](C(=O)N[C@@H](C)C(=O)N[C@H](C(N)=O)C(C)C)C1CCCCC1 ({Fumaroyl(GlyGlyPheOH)}-[Dap](Ac)[Chg]AV-NH2)	12.4 µM	83%	–	95%	–	23%	25%	83%	0.3 µM	7 µM	22 µM	Not Active
–	CC(C)C[C@H](NC(=O)[C@H](CC(N)=O)NC(=O)/C=C/C(=O)NCC(=O)NCC(=O)N[C@@H](Cc1ccccc1)C(=O)O)C(=O)N[C@@H](CC(C)C)C(=O)N[C@H](C(N)=O)C(C)C (HELM PEPTIDE1{[O=C(/C=C/C(=O)[*:2])NCC(=O)NCC(=O)N[C@@H](Cc1ccccc1)C(=O)O].N.L.L.V.[am]}$$$$V2.0)	–	92%	–	63%	–	70%	71%	21%	2.7 µM	10.1 µM	74 µM	–
30.7 µM	NCCCC(N)(C(=O)O)C(F)F (stereo unspecified) [EFLORNITHINE]	–	–	–	31%	–	–	–	–	–	–	–	–
–	CC[C@H](C)[C@H](NC(=O)[C@H](C)NC(=O)/C=C/C(=O)NCC(=O)NCC(=O)N[C@@H](Cc1ccccc1)C(=O)O)C(=O)N[C@@H](CC(C)C)C(=O)N[C@H](C(N)=O)C(C)C (HELM PEPTIDE1{[O=C(/C=C/C(=O)[*:2])NCC(=O)NCC(=O)N[C@@H](Cc1ccccc1)C(=O)O].A.I.L.V.[am]}$$$$V2.0)	–	–	–	–	–	61%	58%	–	–	–	–	–
–	CC(C)[C@H](NC(=O)[C@@H](NC(=O)[C@@H](NC(=O)[C@H](C)NC(=O)/C=C/C(=O)NCC(=O)NCC(=O)N[C@@H](Cc1ccccc1)C(=O)O)C1CCCCC1)C(C)C)C(N)=O (HELM PEPTIDE1{[O=C(/C=C/C(=O)[*:2])NCC(=O)NCC(=O)N[C@@H](Cc1ccccc1)C(=O)O].A.[O=C([C@@H](N[*:1])C1CCCCC1)[*:2]].V.V.[am]}$$$$V2.0)	–	–	–	–	–	54%	40%	–	–	–	–	–
–	CC(C)[C@H](NC(=O)[C@@H](NC(=O)[C@@H](NC(=O)[C@H](Cc1ccccc1)NC(=O)/C=C/C(=O)N[C@@H](C)C(=O)NCC(=O)N[C@@H](Cc1ccccc1)C(=O)O)c1ccccc1)C(C)C)C(N)=O (HELM PEPTIDE1{[C[C@H](NC(=O)/C=C/C(=O)[*:2])C(=O)NCC(=O)N[C@@H](Cc1ccccc1)C(=O)O].F.[Phg].V.V.[am]}$$$$V2.0)	–	–	–	–	–	58%	77%	–	–	–	–	–
